ChEMBL document CHEMBL1148220, “Antineoplastic agents. 529. Isolation and structure of nootkastatins 1 and 2 from the Alaskan yellow cedar Chamaecyparis nootkatensis” (2004)
Values after ≈ are worked out from the molar mass of the structure shown. Active and inactive are the calls of the source. The calls are words filed in the database; no cut-off is given here.

How the values were obtained:
Micrococcus luteus [1] = assay: Antimicrobial activity against Micrococcus luteus Presque Isle 456 after 24 hrs by broth microdilution assay; format: functional
Summary of the method: (§1)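 Bacterial MICs were determined by NCCLS broth microdilution. Compounds were dissolved in a small volume of sterile DMSO and diluted in the appropriate medium just before testing. MIC was the lowest concentration giving no visible growth (optically clear). Assays were repeated on separate days.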

Staphylococcus aureus [2] = assay: Antimicrobial activity against Staphylococcus aureus ATCC 29213 after 24 hrs by broth microdilution assay in presence of 25% human serum; format: functional; settings: ATCC 29213, 24 h
Summary of the method: (§2)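 Bacteria were tested by NCCLS broth microdilution in medium containing 25% heat-inactivated, filter-sterilized normal human serum. Compounds were dissolved in sterile DMSO and diluted in medium immediately before use. MIC was the lowest concentration with no visible growth (optically clear). Assays were repeated on separate days.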

BXPC-3 = assay: Cytotoxicity against human BxPC3 cells after 48 hrs by SRB assay; format: functional; settings: BXPC-3, 48 h
Streptococcus pyogenes = assay: Antimicrobial activity against penicillin-resistant Streptococcus pyogenes after 24 hrs by broth microdilution assay in presence of 25% human serum; format: functional
Summary of the method: (§3)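 Bacterial NCCLS broth microdilution run in medium with 25% heat-inactivated, filter-sterilized normal human serum. Compounds were taken up in sterile DMSO and diluted in medium immediately before use. MIC was the lowest concentration with no visible growth (optically clear). Assays were repeated on separate days.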

Neisseria gonorrhoeae [3] = assay: Antimicrobial activity against Neisseria gonorrhoeae ATCC 49226 at 64 ug/mL after 24 hrs by broth microdilution assay; format: functional; settings: ATCC 49226, 24 h
Candida albicans [4] = assay: Antimicrobial activity against Candida albicans ATCC 90028 after 48 hrs by broth microdilution assay in presence of 25% human serum; format: functional; settings: ATCC 90028, 48 h
Summary of the method: (§4)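 For yeasts, NCCLS broth microdilution was run in medium supplemented with 25% heat-inactivated, filter-sterilized normal human serum. Compounds were reconstituted in sterile DMSO and diluted in medium just before the assay. MIC was the lowest concentration giving optically clear wells.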

Enterobacter cloacae [5] = assay: Antimicrobial activity against Enterobacter cloacae ATCC 13047 at 64 ug/mL after 24 hrs by broth microdilution assay; format: functional, organism-based
Neisseria gonorrhoeae [6] = assay: Antimicrobial activity against Neisseria gonorrhoeae ATCC 49226 after 24 hrs by broth microdilution assay in presence of 25% human serum; format: functional; settings: ATCC 49226, 24 h; summary of the method: as §2
Escherichia coli [7] = assay: Antimicrobial activity against Escherichia coli ATCC 25922 after 24 hrs by broth microdilution assay in presence of 25% human serum; format: functional; settings: ATCC 25922, 24 h; summary of the method: as §2
Staphylococcus aureus [8] = assay: Antimicrobial activity against methicillin-resistant Staphylococcus aureus after 24 hrs by broth microdilution assay in presence of 25% human serum; format: functional; summary of the method: as §3
KM-20L2 = assay: Cytotoxicity against human KM20L2 cells after 48 hrs by SRB assay; format: functional; settings: KM-20L2, 48 h
NCI-H460 = assay: Cytotoxicity against human NCI-H460 cells after 48 hrs by SRB assay; format: functional; settings: NCI-H460, 48 h
Streptococcus pneumoniae [9] = assay: Antimicrobial activity against Streptococcus pneumoniae ATCC 6303 after 24 hrs by broth microdilution assay in presence of 25% human serum; format: functional; settings: ATCC 6303, 24 h; summary of the method: as §2
[10] = tested on: Stenotrophomonas maltophilia; assay: Antimicrobial activity against Stenotrophomonas maltophilia ATCC 13637 at 64 ug/mL after 24 hrs by broth microdilution assay; format: functional, organism-based
Streptococcus pneumoniae [11] = assay: Antimicrobial activity against Streptococcus pneumoniae ATCC 6303 after 24 hrs by broth microdilution assay; format: functional; settings: ATCC 6303, 24 h; summary of the method: as §1
Cryptococcus neoformans [12] = assay: Antimicrobial activity against Cryptococcus neoformans ATCC 90122 after 24 hrs by broth microdilution assay in presence of 25% human serum; format: functional; settings: ATCC 90112, 24 h, in the assay text read “ATCC 90112” for “ATCC 90122”; summary of the method: as §4
Rhodococcus sp. = assay: Antimicrobial activity against Rhodococcus sp. after 24 hrs by broth microdilution assay in presence of 25% human serum; format: functional; settings: Rhodococcus sp. (in: high G+C Gram-positive bacteria); summary of the method: as §2
P388 = assay: Cytotoxicity against mouse P388 cells; format: functional; settings: read-out: ED50 (the source's name)
MCF7 = assay: Cytotoxicity against human MCF7 cells after 48 hrs by SRB assay; format: functional; settings: MCF7, 48 h
[13] = tested on: Staphylococcus epidermidis; assay: Antimicrobial activity against Staphylococcus epidermidis ATCC 49461 after 24 hrs by broth microdilution assay in presence of 25% human serum; format: functional; settings: ATCC 49461, 24 h; summary of the method: as §2
Cryptococcus neoformans [14] = assay: Antimicrobial activity against fluconazole-resistant Cryptococcus neoformans after 48 hrs by broth microdilution assay in presence of 25% human serum; format: functional
Streptococcus pneumoniae [15] = assay: Antimicrobial activity against penicillin-resistant Streptococcus pneumoniae after 24 hrs by broth microdilution assay in presence of 25% human serum; format: functional; summary of the method: as §3
Enterobacter cloacae [16] = assay: Antimicrobial activity against Enterobacter cloacae ATCC 13047 after 24 hrs by broth microdilution assay in presence of 25% human serum; format: functional; settings: ATCC 13047, 24 h; summary of the method: as §2
Cryptococcus neoformans [17] = assay: Antimicrobial activity against Cryptococcus neoformans ATCC 90122 after 24 hrs by broth microdilution assay; format: functional; settings: ATCC 90112, 24 h, in the assay text read “ATCC 90112” for “ATCC 90122”
Summary of the method: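 Yeasts were tested by NCCLS broth microdilution. Compounds were dissolved in a small volume of sterile DMSO and diluted in the appropriate medium immediately before testing. MIC was the lowest concentration inhibiting all visible growth (optically clear). Assays were repeated on separate days.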

SF-268 = assay: Cytotoxicity against human SF268 cells after 48 hrs by SRB assay; format: functional; settings: SF-268, 48 h
DU-145 = assay: Cytotoxicity against human DU145 cells after 48 hrs by SRB assay; format: functional; settings: DU-145, 48 h
Candida albicans [18] = assay: Antimicrobial activity against Candida albicans ATCC 90028 at 64 ug/mL after 48 hrs by broth microdilution assay; format: functional, organism-based
Escherichia coli [19] = assay: Antimicrobial activity against Escherichia coli ATCC 25922 at 64 ug/mL after 24 hrs by broth microdilution assay; format: functional, organism-based
Enterococcus faecium = assay: Antimicrobial activity against vancomycin-resistant Enterococcus faecium after 24 hrs by broth microdilution assay in presence of 25% human serum; format: functional; summary of the method: as §3
Micrococcus luteus [20] = assay: Antimicrobial activity against Micrococcus luteus Presque Isle 456 after 24 hrs by broth microdilution assay in presence of 25% human serum; format: functional; summary of the method: as §2
[21] = tested on: Stenotrophomonas maltophilia; assay: Antimicrobial activity against Stenotrophomonas maltophilia ATCC 13637 after 24 hrs by broth microdilution assay in presence of 25% human serum; format: functional; settings: ATCC 13637, 24 h; summary of the method: as §2
Enterococcus faecalis [22] = assay: Antimicrobial activity against Enterococcus faecalis ATCC 29212 after 24 hrs by broth microdilution assay; format: functional; settings: ATCC 29212, 24 h; summary of the method: as §1
Nakaseomyces glabratus = assay: Antimicrobial activity against Candida glabrata after 48 hrs by broth microdilution assay in presence of 25% human serum; format: functional; summary of the method: as §4
Staphylococcus aureus [23] = assay: Antimicrobial activity against Staphylococcus aureus ATCC 29213 after 24 hrs by broth microdilution assay; format: functional; settings: ATCC 29213, 24 h; summary of the method: as §1
Enterococcus faecalis [24] = assay: Antimicrobial activity against Enterococcus faecalis ATCC 29212 after 24 hrs by broth microdilution assay in presence of 25% human serum; format: functional; settings: ATCC 29212, 24 h; summary of the method: as §2

## CC(C)O[C@@H]1C[C@H]2C(C)(C)CCC[C@]2(C)c2ccc(O)c(C(C)C)c2O1 [NOOTKASTATIN 2]
Micrococcus luteus [1]
  MBC: 16 µg/mL (≈ 44.4 µM)
  MIC: 1 µg/mL (≈ 2.77 µM)
Staphylococcus aureus [2]
  MIC: > 64 µg/mL
BXPC-3
  GI50: 1.8 µg/mL (≈ 4.99 µM)
Streptococcus pyogenes
  MIC: > 64 µg/mL
Neisseria gonorrhoeae [3]
  MBC: 2 µg/mL (≈ 5.55 µM)
  MIC: 2 µg/mL (≈ 5.55 µM)
Candida albicans [4]
  MIC: > 64 µg/mL
Enterobacter cloacae [5]
  Activity: inactive
Neisseria gonorrhoeae [6]
  MIC: > 64 µg/mL
Escherichia coli [7]
  MIC: > 64 µg/mL
Staphylococcus aureus [8]
  MIC: > 64 µg/mL
KM-20L2
  GI50: 2.4 µg/mL (≈ 6.66 µM)
NCI-H460
  GI50: 2 µg/mL (≈ 5.55 µM)
Streptococcus pneumoniae [9]
  MIC: > 64 µg/mL
[10]
  Activity: inactive
Streptococcus pneumoniae [11]
  MBC: 64 µg/mL (≈ 178 µM)
  MIC: 64 µg/mL (≈ 178 µM)
Cryptococcus neoformans [12]
  MIC: > 64 µg/mL
Rhodococcus sp.
  MIC: > 64 µg/mL
P388
  EC50: 5.8 µg/mL (≈ 16.1 µM)
MCF7
  GI50: 2.3 µg/mL (≈ 6.38 µM)
[13]
  MIC: > 64 µg/mL
Cryptococcus neoformans [14]
  MIC: > 64 µg/mL
Streptococcus pneumoniae [15]
  MIC: > 64 µg/mL
Enterobacter cloacae [16]
  MIC: > 64 µg/mL
Cryptococcus neoformans [17]
  MIC: 64 µg/mL (≈ 178 µM)
SF-268
  GI50: 2 µg/mL (≈ 5.55 µM)
DU-145
  GI50: 2.2 µg/mL (≈ 6.1 µM)
Candida albicans [18]
  Activity: inactive
Escherichia coli [19]
  Activity: inactive
Enterococcus faecium
  MIC: > 64 µg/mL
Micrococcus luteus [20]
  MIC: > 64 µg/mL
[21]
  MIC: > 64 µg/mL
Enterococcus faecalis [22]
  MBC: 32 µg/mL (≈ 88.8 µM)
  MIC: 2 µg/mL (≈ 5.55 µM)
Nakaseomyces glabratus
  MIC: > 64 µg/mL
Staphylococcus aureus [23]
  MBC: 8 µg/mL (≈ 22.2 µM)
  MIC: 4 µg/mL (≈ 11.1 µM)
Enterococcus faecalis [24]
  MIC: > 64 µg/mL
